Results as given in ChEMBL document CHEMBL5705905, “Pharmacological targeting of kinases MST1 and MST2 augments tissue repair and regeneration” (Sci Transl Med, 2016).

Assays:
[1] = target: Dual specificity mitogen-activated protein kinase kinase 3 (Homo sapiens) (UniProt P46734); test: Inhibition of MEK3 (unknown origin) assessed as remaining activity at 1 uM by Kinome scan method relative to control
[2] = target: Mitogen-activated protein kinase 1 (Homo sapiens) (UniProt P28482); test: Inhibition of ERK2 (unknown origin) assessed as remaining activity at 1 uM by Kinome scan method relative to control
[3] = test system: Phosphatidylinositol 4,5-bisphosphate 3-kinase catalytic subunit alpha isoform (Homo sapiens), P42336 [E545K]; test: Inhibition of PIK3CA E545K mutant (unknown origin) assessed as remaining activity at 1 uM by Kinome scan method relative to control
Mus musculus = test: Protection against APAP induced liver injury in mouse assessed as increase in survival rate at 1 mg/kg, ip administered at 2.5 hrs […]; type: functional
Procedure, shortened: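 Wild-type mice given oral APAP 400 mg/kg, then i.p. vehicle, NAC 250 mg/kg, 1 mg/kg test agent, or NAC plus test agent at 1.5 or 2.5 h. Mortality was tracked with n = 10–11 per group, Mantel-Cox test. Separately, TUNEL was done on liver after 200 mg/kg APAP with treatment at 2.5 h.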

Aurora kinase B = Aurora kinase B (Homo sapiens, UniProt Q96GD4); test: Inhibition of AURKB (unknown origin) assessed as remaining activity at 1 uM by Kinome scan method relative to control
Procedure, shortened: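 Active-site-dependent competition-binding (KINOMEscan) panel of 468 kinases, test compound at 1 μM (from a 10 mM DMSO stock). Read-out is ctrl% = (test signal − positive control signal)/(negative control signal − positive control signal) × 100. DMSO is the negative control (100%) and a control compound is the positive control (0%). Lower ctrl% means tighter binding.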

[4] = target: Serine/threonine-protein kinase TAO3 (Homo sapiens, UniProt Q9H2K8); test: Inhibition of TAOK3 (unknown origin) in presence of ATP by enzymatic assay
[5] = Binding affinity to phosphorylated ABL1 T315I mutant (unknown origin) assessed as dissociation constant; design: species or system Homo sapiens
[6] = target: Homeodomain-interacting protein kinase 2 (Homo sapiens) (UniProt Q9H2X6); test: Inhibition of HIPK2 (unknown origin) assessed as remaining activity at 1 uM by Kinome scan method relative to control
[7] = test system: Tyrosine-protein kinase ABL1 (Homo sapiens), P00519 [H396P]; test: Inhibition of phosphorylated ABL1 H396P mutant (unknown origin) assessed as remaining activity at 1 uM by Kinome scan method relative to control
[8] = target: MAP/microtubule affinity-regulating kinase 4 (Homo sapiens) (UniProt Q96L34); test: Inhibition of MARK4 (unknown origin) assessed as remaining activity at 1 uM by Kinome scan method relative to control
[9] = target: Dual specificity mitogen-activated protein kinase kinase 4 (Homo sapiens) (UniProt P45985); test: Inhibition of MEK4 (unknown origin) assessed as remaining activity at 1 uM by Kinome scan method relative to control
[10] = target: SRSF protein kinase 3 (Homo sapiens) (UniProt Q9UPE1); test: Inhibition of SRPK3 (unknown origin) assessed as remaining activity at 1 uM by Kinome scan method relative to control
[11] = target: Tyrosine-protein kinase Fgr (Homo sapiens) (UniProt P09769); test: Inhibition of FGR (unknown origin) assessed as remaining activity at 1 uM by Kinome scan method relative to control
[12] = target: Tyrosine-protein kinase Lck (Homo sapiens) (UniProt P06239); test: Inhibition of LCK (unknown origin) assessed as remaining activity at 1 uM by Kinome scan method relative to control
[13] = target: Tyrosine-protein kinase JAK1 (Homo sapiens, UniProt P23458); test: Binding affinity to JAK1 JH2domain-pseudokinase (unknown origin) assessed as dissociation constant
[14] = target: Ribosomal protein S6 kinase alpha-5 (Homo sapiens) (UniProt O75582); test: Inhibition of N-terminal kinase domain RPS6KA5 (unknown origin) assessed as remaining activity at 1 uM by Kinome scan method relative to control
[15] = target: Serine/threonine-protein kinase mTOR (Homo sapiens) (UniProt P42345); test: Inhibition of MTOR (unknown origin) assessed as remaining activity at 1 uM by Kinome scan method relative to control
[16] = target: Serine/threonine-protein kinase ICK (Homo sapiens) (UniProt Q9UPZ9); test: Inhibition of ICK (unknown origin) assessed as remaining activity at 1 uM by Kinome scan method relative to control
[17] = target: RAF proto-oncogene serine/threonine-protein kinase (Homo sapiens) (UniProt P04049); test: Inhibition of RAF1 (unknown origin) assessed as remaining activity at 1 uM by Kinome scan method relative to control
[18] = target: MAP kinase-interacting serine/threonine-protein kinase 2 (Homo sapiens) (UniProt Q9HBH9); test: Inhibition of MKNK2 (unknown origin) assessed as remaining activity at 1 uM by Kinome scan method relative to control
[19] = Acute toxicity in wild-type mouse assessed as bromodeoxyuridine positive cells at 1 mg/kg,ip administrated daily for 2 months and after 2 weeks drug withdrawal by H and E staining based immunohistochemical analysis; type: organism-based; settings: in vivo, 1460 h
Procedure, shortened: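 Wild-type mice dosed 1 mg/kg i.p. daily for 2 months (vehicle 0.1% citric acid aqueous solution with 20% Kolliphor HS 15), or dosed and then withdrawn 2 weeks. Liver sections given H&E and IHC for CK19 and BrdU; positive cells counted, n = 3; means ± SD, Student's t test.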

[20] = target: Misshapen-like kinase 1 (Homo sapiens) (UniProt Q8N4C8); test: Inhibition of MINK (unknown origin) assessed as remaining activity at 1 uM by Kinome scan method relative to control
[21] = target: Serine/threonine-protein kinase Sgk2 (Homo sapiens) (UniProt Q9HBY8); test: Inhibition of SGK2 (unknown origin) assessed as remaining activity at 1 uM by Kinome scan method relative to control
[22] = target: Phosphatidylinositol 5-phosphate 4-kinase type-2 gamma (Homo sapiens) (UniProt Q8TBX8); test: Inhibition of PIP5K2C (unknown origin) assessed as remaining activity at 1 uM by Kinome scan method relative to control
[23] = target: Mitogen-activated protein kinase kinase kinase 11 (Homo sapiens) (UniProt Q16584); test: Inhibition of MLK3 (unknown origin) assessed as remaining activity at 1 uM by Kinome scan method relative to control
[24] = AUC (0 to t) in male Sprague-Dawley rat at 10 mg/kg, po measured for 24 hrs by LC-MS/MS analysis; type: ADME, organism-based; settings: in vivo
Procedure, shortened: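 Sprague-Dawley rats, single intravenous or oral dose. Parameters (half-life, AUC, bioavailability) reported in a supplementary table.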

[25] = target: Serine/threonine-protein kinase 24 (Homo sapiens, UniProt Q9Y6E0); test: Inhibition of MST3 (unknown origin) assessed as remaining activity at 1 uM by Kinome scan method relative to control
[26] = target: Tyrosine-protein kinase ITK/TSK (Homo sapiens) (UniProt Q08881); test: Inhibition of ITK (unknown origin) assessed as remaining activity at 1 uM by Kinome scan method relative to control

Sequence of Phosphatidylinositol 4,5-bisphosphate 3-kinase catalytic subunit alpha isoform (Homo sapiens), P42336 [E545K] (P42336 whole entry E545K, canonical isoform): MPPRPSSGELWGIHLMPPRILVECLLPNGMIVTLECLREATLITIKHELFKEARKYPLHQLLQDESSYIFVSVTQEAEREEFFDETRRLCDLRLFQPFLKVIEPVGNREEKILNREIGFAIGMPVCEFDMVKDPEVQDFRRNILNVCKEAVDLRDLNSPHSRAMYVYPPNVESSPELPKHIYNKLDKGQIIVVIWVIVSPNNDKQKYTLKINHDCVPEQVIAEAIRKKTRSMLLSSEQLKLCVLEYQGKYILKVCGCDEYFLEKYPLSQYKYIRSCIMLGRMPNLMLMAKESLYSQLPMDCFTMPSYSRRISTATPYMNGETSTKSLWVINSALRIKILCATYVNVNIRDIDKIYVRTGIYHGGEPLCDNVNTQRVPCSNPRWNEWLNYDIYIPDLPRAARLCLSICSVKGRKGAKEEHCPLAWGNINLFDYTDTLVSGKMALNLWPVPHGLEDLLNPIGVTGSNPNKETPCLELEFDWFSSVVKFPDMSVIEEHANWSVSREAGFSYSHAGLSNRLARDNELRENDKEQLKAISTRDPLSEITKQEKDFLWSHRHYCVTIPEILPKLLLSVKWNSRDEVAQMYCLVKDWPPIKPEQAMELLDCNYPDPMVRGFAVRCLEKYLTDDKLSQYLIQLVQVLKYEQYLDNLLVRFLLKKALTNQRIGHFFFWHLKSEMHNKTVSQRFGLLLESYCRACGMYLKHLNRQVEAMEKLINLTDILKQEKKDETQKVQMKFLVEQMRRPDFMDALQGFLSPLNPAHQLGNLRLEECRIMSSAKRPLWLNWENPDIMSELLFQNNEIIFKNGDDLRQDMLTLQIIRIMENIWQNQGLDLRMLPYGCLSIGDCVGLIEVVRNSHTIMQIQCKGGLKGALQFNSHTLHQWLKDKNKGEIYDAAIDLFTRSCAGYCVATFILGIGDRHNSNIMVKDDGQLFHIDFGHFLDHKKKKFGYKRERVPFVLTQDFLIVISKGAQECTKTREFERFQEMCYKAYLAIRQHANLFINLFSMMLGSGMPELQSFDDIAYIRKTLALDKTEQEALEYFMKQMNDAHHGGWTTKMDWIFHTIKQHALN
Sequence of Aurora kinase B (Q96GD4 whole entry): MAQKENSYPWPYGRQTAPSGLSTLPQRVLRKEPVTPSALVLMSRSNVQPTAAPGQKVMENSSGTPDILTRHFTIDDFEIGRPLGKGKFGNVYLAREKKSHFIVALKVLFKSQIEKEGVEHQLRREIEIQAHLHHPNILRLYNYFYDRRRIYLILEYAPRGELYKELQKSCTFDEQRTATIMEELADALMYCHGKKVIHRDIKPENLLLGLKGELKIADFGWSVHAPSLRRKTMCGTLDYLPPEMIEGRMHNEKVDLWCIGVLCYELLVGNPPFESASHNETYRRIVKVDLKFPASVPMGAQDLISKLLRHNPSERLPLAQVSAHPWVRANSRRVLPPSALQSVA
Sequence of Serine/threonine-protein kinase Sgk2 (Homo sapiens) (Q9HBY8 whole entry): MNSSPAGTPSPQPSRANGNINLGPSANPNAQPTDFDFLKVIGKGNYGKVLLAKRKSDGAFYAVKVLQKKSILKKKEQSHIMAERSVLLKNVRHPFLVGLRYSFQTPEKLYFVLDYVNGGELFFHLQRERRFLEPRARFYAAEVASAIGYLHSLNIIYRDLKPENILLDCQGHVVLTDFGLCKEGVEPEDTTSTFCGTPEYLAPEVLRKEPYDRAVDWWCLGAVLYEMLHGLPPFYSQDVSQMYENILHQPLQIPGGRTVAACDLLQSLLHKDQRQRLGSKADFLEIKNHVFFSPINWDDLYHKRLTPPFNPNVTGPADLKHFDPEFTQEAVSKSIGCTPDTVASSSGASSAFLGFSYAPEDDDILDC
Sequence of Mitogen-activated protein kinase 1 (Homo sapiens) (P28482 whole entry, canonical isoform): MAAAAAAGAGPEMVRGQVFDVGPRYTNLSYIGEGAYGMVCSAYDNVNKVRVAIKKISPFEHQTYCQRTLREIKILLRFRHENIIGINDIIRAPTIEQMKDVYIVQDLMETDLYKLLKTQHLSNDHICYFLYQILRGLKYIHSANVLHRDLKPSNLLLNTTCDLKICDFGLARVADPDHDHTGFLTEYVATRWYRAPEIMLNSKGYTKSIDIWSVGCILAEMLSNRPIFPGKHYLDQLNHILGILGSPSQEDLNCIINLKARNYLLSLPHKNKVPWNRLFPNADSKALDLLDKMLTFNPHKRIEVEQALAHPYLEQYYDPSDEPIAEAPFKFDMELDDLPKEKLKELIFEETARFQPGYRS
Sequence of Ribosomal protein S6 kinase alpha-5 (Homo sapiens) (O75582 whole entry, looked up, the tested form may be a part): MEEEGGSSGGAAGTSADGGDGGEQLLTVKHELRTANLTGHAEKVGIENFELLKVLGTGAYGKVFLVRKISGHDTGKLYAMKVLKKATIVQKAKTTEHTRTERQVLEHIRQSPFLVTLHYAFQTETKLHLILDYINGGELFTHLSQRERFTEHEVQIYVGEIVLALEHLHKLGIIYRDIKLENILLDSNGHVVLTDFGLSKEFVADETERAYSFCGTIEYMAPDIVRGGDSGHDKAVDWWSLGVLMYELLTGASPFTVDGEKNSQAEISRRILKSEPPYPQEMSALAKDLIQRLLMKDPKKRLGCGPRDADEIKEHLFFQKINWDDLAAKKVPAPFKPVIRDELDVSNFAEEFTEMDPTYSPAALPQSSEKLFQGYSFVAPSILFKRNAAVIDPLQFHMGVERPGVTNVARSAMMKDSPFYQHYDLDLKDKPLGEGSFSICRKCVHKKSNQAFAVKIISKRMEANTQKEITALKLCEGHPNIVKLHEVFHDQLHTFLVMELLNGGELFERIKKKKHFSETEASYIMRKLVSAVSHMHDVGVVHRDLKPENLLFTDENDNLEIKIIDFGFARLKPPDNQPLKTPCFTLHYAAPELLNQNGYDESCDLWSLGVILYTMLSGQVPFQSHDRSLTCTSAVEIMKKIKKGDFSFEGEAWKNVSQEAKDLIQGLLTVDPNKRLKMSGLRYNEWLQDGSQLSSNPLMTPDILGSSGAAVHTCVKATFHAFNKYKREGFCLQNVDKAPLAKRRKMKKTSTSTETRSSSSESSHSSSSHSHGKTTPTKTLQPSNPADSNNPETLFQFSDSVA
Sequence of Dual specificity mitogen-activated protein kinase kinase 3 (Homo sapiens) (P46734 whole entry): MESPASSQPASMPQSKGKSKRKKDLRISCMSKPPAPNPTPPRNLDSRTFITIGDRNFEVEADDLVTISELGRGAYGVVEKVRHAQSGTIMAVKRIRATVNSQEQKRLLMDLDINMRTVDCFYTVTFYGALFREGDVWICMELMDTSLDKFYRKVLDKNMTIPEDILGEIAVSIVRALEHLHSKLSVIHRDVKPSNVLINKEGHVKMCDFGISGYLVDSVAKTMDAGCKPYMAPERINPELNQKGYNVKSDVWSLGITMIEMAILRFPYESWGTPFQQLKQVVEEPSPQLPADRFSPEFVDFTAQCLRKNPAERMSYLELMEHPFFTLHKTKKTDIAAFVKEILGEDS
Sequence of Serine/threonine-protein kinase TAO3 (Q9H2K8 whole entry): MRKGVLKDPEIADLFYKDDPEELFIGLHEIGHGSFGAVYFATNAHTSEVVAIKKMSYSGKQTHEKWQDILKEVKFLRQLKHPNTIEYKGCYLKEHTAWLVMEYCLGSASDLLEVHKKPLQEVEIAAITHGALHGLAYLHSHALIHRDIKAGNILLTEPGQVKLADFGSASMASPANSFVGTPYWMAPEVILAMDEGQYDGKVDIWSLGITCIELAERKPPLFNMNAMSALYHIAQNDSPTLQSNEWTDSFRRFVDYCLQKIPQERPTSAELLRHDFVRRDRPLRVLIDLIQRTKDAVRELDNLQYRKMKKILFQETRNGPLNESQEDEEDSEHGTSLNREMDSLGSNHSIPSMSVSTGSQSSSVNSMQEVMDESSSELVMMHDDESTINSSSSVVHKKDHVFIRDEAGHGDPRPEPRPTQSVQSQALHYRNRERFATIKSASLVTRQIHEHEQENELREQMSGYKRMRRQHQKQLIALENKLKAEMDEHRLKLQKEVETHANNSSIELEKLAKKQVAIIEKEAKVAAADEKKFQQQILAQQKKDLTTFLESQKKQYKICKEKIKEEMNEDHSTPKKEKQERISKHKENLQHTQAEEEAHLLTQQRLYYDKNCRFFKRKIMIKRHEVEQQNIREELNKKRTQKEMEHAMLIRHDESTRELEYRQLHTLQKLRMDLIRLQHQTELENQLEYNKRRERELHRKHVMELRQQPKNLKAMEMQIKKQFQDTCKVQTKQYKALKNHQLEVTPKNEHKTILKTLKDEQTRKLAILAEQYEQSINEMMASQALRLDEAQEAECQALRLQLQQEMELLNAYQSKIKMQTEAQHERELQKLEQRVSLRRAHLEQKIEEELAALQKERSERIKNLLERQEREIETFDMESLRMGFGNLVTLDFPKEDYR
Sequence of SRSF protein kinase 3 (Homo sapiens) (Q9UPE1 whole entry): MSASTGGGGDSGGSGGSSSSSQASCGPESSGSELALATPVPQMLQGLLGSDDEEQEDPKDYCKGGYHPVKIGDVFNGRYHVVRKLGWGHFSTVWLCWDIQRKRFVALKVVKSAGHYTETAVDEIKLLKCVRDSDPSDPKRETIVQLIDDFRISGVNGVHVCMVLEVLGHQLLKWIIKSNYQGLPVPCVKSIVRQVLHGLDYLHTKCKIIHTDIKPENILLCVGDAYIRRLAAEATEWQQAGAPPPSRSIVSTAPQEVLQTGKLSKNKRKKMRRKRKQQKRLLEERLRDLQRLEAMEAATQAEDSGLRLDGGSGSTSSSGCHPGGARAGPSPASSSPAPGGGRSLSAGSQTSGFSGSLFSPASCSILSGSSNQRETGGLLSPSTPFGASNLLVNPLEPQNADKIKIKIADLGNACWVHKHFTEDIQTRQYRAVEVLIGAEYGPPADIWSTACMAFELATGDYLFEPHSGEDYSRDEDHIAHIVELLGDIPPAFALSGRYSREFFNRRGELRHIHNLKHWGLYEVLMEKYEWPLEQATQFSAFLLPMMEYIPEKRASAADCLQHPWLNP

## CN1C(=O)c2sccc2N(C)c2nc(Nc3ccc(S(N)(=O)=O)cc3)ncc21
[1]
  Activity: 66%
[2]
  Activity: 100%
[3]
  Activity: 49%
Mus musculus
  Activity: ~40%
Aurora kinase B
  Activity: 3.4%
[4]
  IC50: 254 nM
[5]
  Kd: 14 nM
[6]
  Activity: 96%
[7]
  Activity: 14%
[8]
  Activity: 100%
[9]
  Activity: 100%
[10]
  Activity: 100%
[11]
  Activity: 56%
[12]
  Activity: 100%
[13]
  Kd: 22 nM
[14]
  Activity: 97%
[15]
  Activity: 84%
[16]
  Activity: 62%
[17]
  Activity: 80%
[18]
  Activity: 59%
[19]
  Activity: Non-Toxic
[20]
  Activity: 58%
[21]
  Activity: 91%
[22]
  Activity: 8%
[23]
  Activity: 100%
[24]
  AUC(0-t) at 24 h: 993 ng·h/mL
[25]
  Activity: 0.9%
[26]
  Activity: 97%
